Common to all, as to type: ADME, organism-based
Data set [1] in a line: Drug level in Han Wistar rat blood at 35 umol/kg, iv dosed up to 6 hrs infusions by LC-MS/MS analysis. As to conditions: whole blood, read-out: Drug uptake. An outline of the steps:
(§1)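 Han Wistar rats (250-300 g, n=8/group) received the compound by IV infusion over 6 h at 10, 35 or 50 µmol/kg. Blood concentration was taken as the steady-state level over the 6 h infusion period.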

Data set [2] can be described thus: Systemic oral bioavailability in Han Wistar rat at 2 mg/kg after 24 hrs by LC-MS/MS analysis. As to conditions: in vivo. A digest of the protocol: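 Han Wistar rats (n=3) were dosed IV and PO in a crossover design with a two-day washout. Blood was sampled over 24 h and analysed by LC/MS/MS.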
Data set [3] in a line: Drug level in Han Wistar rat blood at 10 umol/kg, iv dosed up to 6 hrs infusions by LC-MS/MS analysis. The settings on record: whole blood, read-out: Drug uptake. An outline of the steps: as §1
A short description of data set [4]: Drug level in Han Wistar rat blood at 50 umol/kg, iv dosed up to 6 hrs infusions by LC-MS/MS analysis. As to conditions: whole blood, read-out: Drug uptake. An outline of the steps: as §1

The values below come from ChEMBL document CHEMBL3817762, “Monoacidic Inhibitors of the Kelch-like ECH-Associated Protein 1: Nuclear Factor Erythroid 2-Related Factor 2 (KEAP1:NRF2) Protein-Protein Interaction with High Cell Potency Identified by Fragment-Based Discovery” (J Med Chem, 2016).

The structures appear in SMILES notation.

Usually bioavailability stands for the share of a dose that reaches the circulation, judged against a reference dose that is usually intravenous. Low values mean little systemic uptake, high ones much systemic uptake.

On to `COc1cc([C@@H](CC(=O)O)c2ccc(C)c(CN3C[C@@H](C)Oc4ccccc4S3(=O)=O)c2)cc2nnn(C)c12`, for which the concentration at 6 h in data set [1] was determined as 946 nM; in data set [3] it was 407 nM; in data set [4] it was 1440 nM. Moreover, the bioavailability in data set [2] is 7%.
